pIC50: −log10 of the molar value.
Assays:
[1] = biological target: Human immunodeficiency virus type 1 integrase (Human immunodeficiency virus 1, UniProt Q7ZJM1); assay: Inhibition of HIV1 integrase strand transfer activity
[2] = Clearance in Sprague-Dawley rat at 1 mg/kg, iv after 4 hrs; type: ADME, organism-based; details: in vivo
In short: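 Male Sprague-Dawley rats given 1 mpk IV in PEG400/ethanol (90:10); blood sampled at 5 and 30 min and 1, 2 and 4 h post-dose; clearance from plasma profile.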

[3] = Aqueous solubility of the compound; type: physicochemical
In short: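 Aqueous solubility measured at pH 2.3, 6.1, 7.3 and 8.5, in µg/mL.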

Sequence of Human immunodeficiency virus type 1 integrase (Q7ZJM1 whole entry): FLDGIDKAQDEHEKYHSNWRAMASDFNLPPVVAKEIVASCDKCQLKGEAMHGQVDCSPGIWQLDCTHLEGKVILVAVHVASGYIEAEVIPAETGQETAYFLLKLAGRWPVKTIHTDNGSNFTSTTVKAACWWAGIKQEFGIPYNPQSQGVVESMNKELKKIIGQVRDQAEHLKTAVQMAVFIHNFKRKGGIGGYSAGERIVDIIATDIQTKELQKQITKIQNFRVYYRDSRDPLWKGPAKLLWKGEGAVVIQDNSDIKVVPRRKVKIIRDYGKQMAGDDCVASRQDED

## CC1(C)OCCn2c1nc(C(=O)NCc1ccc(F)cc1Cl)c(O)c2=O
[1]
  pIC50: 8.00

## CNC(=O)c1cc(F)ccc1CNC(=O)c1nc2n(c(=O)c1O)CCOC2(C)C
[2]
  clearance: 1.32 L/h/kg
[1]
  pIC50: 7.96

## CN(C)S(=O)(=O)c1c(CNC(=O)c2nc3n(c(=O)c2O)CCOC3(C)C)ccc(F)c1F
[2]
  clearance: 3.72 L/h/kg
[1]
  pIC50: 8.00

## CC1(C)OCCn2c1nc(C(=O)NCc1ccc(F)cc1N1CCCCS1(=O)=O)c(O)c2=O
[2]
  clearance: 2.28 L/h/kg
[1]
  pIC50: 8.05

## Cc1cc(CNC(=O)c2nc3n(c(=O)c2O)CCOC3(C)C)ccc1F
[2]
  clearance: 0.66 L/h/kg
[1]
  pIC50: 8.52

## O=C(NCc1ccc(F)cc1S(=O)(=O)N1CCOCC1)c1nc2n(c(=O)c1O)CCCC21CCCC1
[3]
  solubility: ≤ 5 µg/mL
[1]
  pIC50: 7.96

## Cc1cc(F)ccc1CNC(=O)c1nc2n(c(=O)c1O)CCOC2(C)C
[1]
  pIC50: 8.70

## CC1(C)OCCn2c1nc(C(=O)NCc1ccc(F)cc1N1CCOCC1)c(O)c2=O
[2]
  clearance: 1.74 L/h/kg
[1]
  pIC50: 8.30

— ChEMBL document CHEMBL4118197, “The discovery and preclinical evaluation of BMS-707035, a potent HIV-1 integrase strand transfer inhibitor” (Bioorg Med Chem Lett, 2018)
